Measurements from different studies.
Compare with care: the assays were run in different laboratories.
Target: TGF-beta receptor type-1 (TGFBR1, Homo sapiens, UniProt P36897)
Sequence (P36897 34-503, as in one of the studies): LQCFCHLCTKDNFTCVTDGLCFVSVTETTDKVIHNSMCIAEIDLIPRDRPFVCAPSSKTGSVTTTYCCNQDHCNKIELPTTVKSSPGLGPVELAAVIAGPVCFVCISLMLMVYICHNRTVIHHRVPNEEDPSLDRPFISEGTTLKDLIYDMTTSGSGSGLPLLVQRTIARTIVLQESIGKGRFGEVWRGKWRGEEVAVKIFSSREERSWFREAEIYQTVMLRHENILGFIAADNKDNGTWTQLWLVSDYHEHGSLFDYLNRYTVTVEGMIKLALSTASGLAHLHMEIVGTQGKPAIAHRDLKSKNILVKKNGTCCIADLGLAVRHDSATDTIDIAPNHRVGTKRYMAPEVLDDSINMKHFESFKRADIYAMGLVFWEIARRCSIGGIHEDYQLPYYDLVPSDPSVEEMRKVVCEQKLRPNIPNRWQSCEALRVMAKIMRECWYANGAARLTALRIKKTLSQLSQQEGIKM

C[C@H](c1ccc(F)cc1)N(Cc1cccc(C(=O)O)c1)C(=O)c1cnc2ccccc2c1
remaining binding (cell-free assay; competition with immobilised ligand; 1 µM): 96%

CCN1CCN(Cc2ccc(C(=O)Nc3ccc(C)c(Oc4ccc5c(c4)CC(=O)N5)c3)cc2C(F)(F)F)CC1
remaining binding (binding; competition with immobilised ligand; 1 µM): 100%

Nc1c(C(=O)NCc2ccc(C(=O)NCCCC3CCCCC3)cc2)cnn1-c1ccccc1
remaining binding (cell-free assay; competition with immobilised ligand; 0.1 µM): 100%

C[C@@H]1CN(c2ccc3ncc(-c4ccc5[nH]nc(C6CC6)c5c4)n3n2)C[C@H](C)O1
remaining binding (binding; competition with immobilised ligand; 50 nM): 100%

CC(C)(C)c1ccc(-c2nc(CBr)nn2-c2cccc(O)c2)cc1
remaining binding (cell-free assay; competition with immobilised ligand; 10 µM): 90%

O=C(N[C@H]1CCCCC/C=C\C2C[C@@]2(C(=O)O)NC(=O)[C@@H]2C[C@@H](Oc3ccncc3)CN2C1=O)OC1CCCC1 (some centres unmarked)
remaining binding (cell-free assay; competition with immobilised ligand; 1 µM): 100%

O=C(c1ccc(Nc2ncc(Cl)c(-c3ccc(Cl)s3)n2)cc1)N1CCC(N2CCCC2)CC1
remaining binding (binding; competition with immobilised ligand; 1 µM): 55%

N[C@H]1CCN(c2nccc(-c3cnn4ncccc34)n2)C1
remaining binding (binding; 1 µM): 100%

C[C@@H](c1ccc(-n2cnc3c(N)ncnc32)cc1)N1CCc2nn(C)c(Cc3ccccc3)c2C1=O
remaining binding (binding; competition with immobilised ligand; 0.1 µM): 82%

CN(C)c1ncc(F)c(-c2cnn3ncccc23)n1
remaining binding (binding; 1 µM): 86%

CC(=O)Nc1c(C(C)=O)c(=O)n(C)c2nc(-c3ccc(Cl)cc3Cl)c(-c3ccc(Cl)cc3)cc12
remaining binding (cell-free assay; competition with immobilised ligand; 1 µM): 82%

O=C(NCC1CCOCC1)c1n[nH]cc1NC(=O)c1c(F)cccc1F
remaining binding (binding; competition with immobilised ligand; 1 µM): 96%

O=C(c1ccc(Nc2ncc(Cl)c(-c3cc4ccccc4s3)n2)cc1)N1CCC(N2CCCC2)CC1
remaining binding (binding; competition with immobilised ligand; 1 µM): 52%

CN(C)c1nccc(-c2cnc3ncccn23)n1
remaining binding (binding; 1 µM): 82%

COc1cnc(Nc2cccc(S(N)(=O)=O)c2)nc1N1CCN(c2ccccc2)CC1
remaining binding (binding; competition with immobilised ligand; 1 µM): 100%

Cc1nc(Cc2cccc(C(F)(F)F)c2)sc1-c1ccc(C(N)=O)nc1
remaining binding (cell-free assay; competition with immobilised ligand; 1 µM): 90%

CN(C)c1nccc(-c2cnn3ncccc23)n1
remaining binding (binding; 1 µM): 100%
